29 compounds from ChEMBL document CHEMBL4406825, “Design, synthesis and preliminary bioactivity evaluations of 8-hydroxyquinoline derivatives as matrix metalloproteinase (MMP) inhibitors” (Eur J Med Chem, 2019) can be followed below.

In general, IC50 refers to the point on the concentration scale where inhibition reaches its midpoint. The term inhibition denotes the share of the control response that was lost under treatment.

Activity calls are given as the source filed them. The calls are words filed in the database; no cut-off is given here.

Experiment [1] deals with A549. As to the kind of experiment: Antiproliferative activity against human A549 cells assessed as reduction in cell viability incubated for 48 hrs by MTT assay. Format: functional, cell-based. The note with it: A549, 48 h. The essentials: (§1)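 Cells grown in RPMI1640 with 10% FBS at 37°C, 5% CO2; seeded at 4000-5000 cells/well for 8 h, then exposed to a range of compound concentrations for 48 h. MTT added for 4 h, formazan dissolved in DMSO, absorbance at 570 nm; IC50 calculated from inhibition ratios.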
In general terms: Tetrazolium assays rely on reduction of a dye to a coloured formazan, in cell work by metabolically active cells.

For another experiment, the system named is HL-60. The experiment is described as follows: Antiproliferative activity against human HL60 cells assessed as reduction in cell viability incubated for 48 hrs by MTT assay. Format: functional, cell-based. The note with it: HL-60, 48 h. In a few lines:
as §1

Another experiment concerns K562. The experiment is described as follows: Antiproliferative activity against human K562 cells assessed as reduction in cell viability incubated for 48 hrs by MTT assay. Type of experiment: functional, cell-based. To be noted: K562, 48 h. The essentials:
as §1

Experiment [2] addresses T1, Matrix metalloproteinase-9 (Homo sapiens, UniProt P14780). As to the kind of experiment: Inhibition of recombinant human MMP9 using thiopeptide as substrate preincubated for 30 mins followed by substrate addition and measured every min for 20 mins by colorimetric assay.
Experiment [3] deals with T1, Matrix metalloproteinase-9. The experiment is described as follows: Inhibition of recombinant human MMP9 at 10 uM using thiopeptide as substrate preincubated for 30 mins followed by substrate addition and measured every min for 20 mins by colorimetric assay relative to control. In a few lines: (§2)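 Colorimetric kit assay: human recombinant enzyme plus inhibitor in assay buffer for 30 min at 37 °C, then chromogenic MMP substrate added; A412 recorded each minute over 20 min. Enzyme-free blanks and inhibitor-free controls included.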

The next experiment relates to PC-3. As to the kind of experiment: Antiproliferative activity against human PC3 cells assessed as reduction in cell viability incubated for 48 hrs by MTT assay. Format: functional, cell-based. To be noted: PC-3, 48 h. In a few lines:
as §1

The target of experiment [4] is T2, 72 kDa type IV collagenase (Homo sapiens, UniProt P08253). The experiment is described as follows: Inhibition of recombinant human MMP2 using thiopeptide as substrate preincubated for 30 mins followed by substrate addition and measured every mins for 20 min by colorimetric assay.
Target sequence in this assay (P08253 whole entry): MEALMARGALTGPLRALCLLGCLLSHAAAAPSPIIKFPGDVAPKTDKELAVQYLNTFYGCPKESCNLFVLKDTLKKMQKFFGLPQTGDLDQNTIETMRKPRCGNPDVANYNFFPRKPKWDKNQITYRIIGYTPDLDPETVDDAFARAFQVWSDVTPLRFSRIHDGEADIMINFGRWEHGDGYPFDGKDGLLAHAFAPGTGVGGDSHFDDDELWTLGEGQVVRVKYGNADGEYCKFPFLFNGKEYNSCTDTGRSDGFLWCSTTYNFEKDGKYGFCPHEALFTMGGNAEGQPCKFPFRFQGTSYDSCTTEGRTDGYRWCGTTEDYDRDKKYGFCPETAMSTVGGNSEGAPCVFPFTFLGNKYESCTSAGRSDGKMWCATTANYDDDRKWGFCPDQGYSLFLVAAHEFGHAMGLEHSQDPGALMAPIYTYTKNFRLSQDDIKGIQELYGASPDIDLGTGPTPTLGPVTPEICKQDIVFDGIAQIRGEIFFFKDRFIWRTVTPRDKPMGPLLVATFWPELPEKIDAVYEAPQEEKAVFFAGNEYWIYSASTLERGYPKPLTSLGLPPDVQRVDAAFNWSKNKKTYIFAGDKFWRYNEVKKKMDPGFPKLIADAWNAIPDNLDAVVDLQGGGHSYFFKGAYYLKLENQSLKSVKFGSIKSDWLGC
A further experiment has as its system MCF7. As to the kind of experiment: Antiproliferative activity against human MCF7 cells assessed as reduction in cell viability incubated for 48 hrs by MTT assay. Format: functional, cell-based. The note with it: MCF7, 48 h. In a few lines: as §1
In experiment [5] the target is T2, 72 kDa type IV collagenase. As to the kind of experiment: Inhibition of recombinant human MMP2 at 10 uM using thiopeptide as substrate preincubated for 30 mins followed by substrate addition and measured every min for 20 mins by colorimetric assay relative to control. The essentials:
as §2
Target sequence in this assay (P08253 110-660 limits assumed): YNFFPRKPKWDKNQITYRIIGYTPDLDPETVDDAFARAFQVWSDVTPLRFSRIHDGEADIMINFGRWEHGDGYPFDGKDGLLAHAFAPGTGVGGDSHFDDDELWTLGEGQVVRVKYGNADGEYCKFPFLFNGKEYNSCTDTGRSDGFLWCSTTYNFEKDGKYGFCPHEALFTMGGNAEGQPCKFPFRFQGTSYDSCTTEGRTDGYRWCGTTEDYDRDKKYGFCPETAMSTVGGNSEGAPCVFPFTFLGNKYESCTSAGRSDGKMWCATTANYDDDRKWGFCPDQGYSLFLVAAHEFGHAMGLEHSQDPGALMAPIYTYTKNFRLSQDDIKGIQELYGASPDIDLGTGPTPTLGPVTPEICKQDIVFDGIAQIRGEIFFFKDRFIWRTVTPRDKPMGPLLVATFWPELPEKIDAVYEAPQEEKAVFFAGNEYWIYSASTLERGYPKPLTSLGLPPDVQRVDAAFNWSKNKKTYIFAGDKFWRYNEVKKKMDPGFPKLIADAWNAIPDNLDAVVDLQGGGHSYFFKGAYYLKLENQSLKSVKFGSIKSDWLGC

The next experiment relates to HUVEC. The experiment is described as follows: Cytotoxicity against HUVEC assessed as reduction in cell viability incubated for 48 hrs by MTT assay. Format: cell-based. To be noted: Homo sapiens. In a few lines: as §1
The test system of the next experiment is KG-1. As to the kind of experiment: Antiproliferative activity against human KG1 cells assessed as reduction in cell viability incubated for 48 hrs by MTT assay. Type of experiment: functional, cell-based. To be noted: KG-1, 48 h. In a few lines:
as §1

Experiment [6] concerns A549. As to the kind of experiment: Inhibition of cell invasion in human A549 cells at 1 to 10 uM incubated for 24 hrs by crystal violet staining based matrigel migration assay. Type of experiment: functional. The essentials: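 As the migration setup but membrane precoated with matrigel (1:10 diluted) for 2 h at 37°C: A549 pretreated 24 h at 1, 5, 10 µM, 30,000 cells in serum-free medium above, 10% FBS below, 24 h, then fixing, 0.1% crystal violet staining and counting. Three repeats, mean ± SEM.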

T1 sequence (P14780 whole entry): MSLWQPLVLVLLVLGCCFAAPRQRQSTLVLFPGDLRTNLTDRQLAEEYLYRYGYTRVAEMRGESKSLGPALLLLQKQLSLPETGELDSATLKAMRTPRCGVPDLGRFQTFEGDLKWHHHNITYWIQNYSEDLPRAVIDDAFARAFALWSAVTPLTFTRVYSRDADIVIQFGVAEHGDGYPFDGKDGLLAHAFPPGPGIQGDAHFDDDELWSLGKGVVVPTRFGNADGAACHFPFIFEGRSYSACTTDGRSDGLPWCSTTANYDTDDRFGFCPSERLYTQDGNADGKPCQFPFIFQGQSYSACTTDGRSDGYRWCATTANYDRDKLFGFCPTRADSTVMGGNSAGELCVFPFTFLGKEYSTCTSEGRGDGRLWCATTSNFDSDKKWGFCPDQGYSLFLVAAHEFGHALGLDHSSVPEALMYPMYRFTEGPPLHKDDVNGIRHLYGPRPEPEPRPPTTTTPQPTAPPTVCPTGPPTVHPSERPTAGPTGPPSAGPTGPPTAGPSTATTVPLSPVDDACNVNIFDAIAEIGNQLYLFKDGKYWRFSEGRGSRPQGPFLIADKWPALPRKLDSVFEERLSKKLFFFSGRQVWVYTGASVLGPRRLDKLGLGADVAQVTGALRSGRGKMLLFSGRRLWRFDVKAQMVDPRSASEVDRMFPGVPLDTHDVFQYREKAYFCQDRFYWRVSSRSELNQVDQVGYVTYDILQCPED

With `O=C(CNCc1cc(Cl)c2cccnc2c1O)Nc1ccccc1`, the IC50 in the experiment with A549 [1] was 7.4 µM; in the experiment with HL-60 it was > 5 µM; with K562, 2.9 µM; in [2], 2.1 µM; with PC-3, 10 µM; in experiment [4] it was 3.2 µM. Moreover, the IC50 was 13 µM in the experiment on MCF7, > 50 µM with HUVEC and 2.3 µM in the experiment with KG-1. The figures for the inhibition in experiment [3] and in experiment [5] were 78.8% and 95.8%, respectively.

Turning to `O=C(CCCN1C(=O)c2ccccc2S1(=O)=O)Nc1ccc(O)c2ncccc12`, the IC50 in [2] and in experiment [4] was > 10 µM each time. For the same compound, the inhibition in experiment [5] came out at 50.1%.

As for `Cc1nc2ccccc2n1CCCCC(=O)Nc1ccc(O)c2ncccc12`, the IC50 in [2] and in experiment [4] was > 10 µM throughout.

As to `COc1ccc(S(=O)(=O)N(CC(=O)NO)CC(C)C)cc1`, the IC50 with A549 [1] turned out to be 96 µM; in the experiment on HL-60 it was 29 µM; in the experiment with K562, 143 µM; in [2], 0.0088 µM; with PC-3, 52 µM; in experiment [4], 0.0091 µM. Moreover, the half-inhibitory concentration (IC50) is 187 µM in the experiment with MCF7, > 250 µM with HUVEC and 52 µM in the experiment with KG-1. The inhibition entry in the experiment on A549 [6] is “Active”.

Turning to `Cc1nc2ccccc2n1CCCCCC(=O)Nc1ccc(O)c2ncccc12`, the concentration for half-maximal inhibition (IC50) in experiment [2] and in experiment [4] was > 10 µM throughout. For the same compound, the inhibition in experiment [5] was determined as 38.9%.

As for `O=C(CCN1C(=O)c2ccccc2S1(=O)=O)Nc1ccc(O)c2ncccc12`, the IC50 in experiment [2] and in experiment [4] was > 10 µM each time.

Turning to `Cc1[nH]c2ccccc2c1CCNC(=O)CCCCNCc1cc(Cl)c2cccnc2c1O`, the IC50 in experiment [2] is 3.1 µM; in experiment [4], 7.6 µM. For the same compound, the inhibition in [3] turned out to be 100%; in experiment [5] it was 67.8%.

Take `CC1(C)SCCN(S(=O)(=O)c2ccc(Oc3ccncc3)cc2)[C@H]1C(=O)NO` [PRINOMASTAT]: the IC50 with A549 [1], with HL-60, in the experiment with K562, with PC-3, in the experiment on MCF7 and in the experiment on HUVEC was > 500 µM in each case. Further, the IC50 in the experiment with KG-1 is > 500 µM. Also, in the experiment on A549 [6], the inhibition entry is “Active”.

In the case of `O=C(CCCCNCc1cc(Cl)c2cccnc2c1O)Nc1ccccc1`, the IC50 with A549 [1] worked out at 13 µM; in the experiment on HL-60, 1.9 µM; in the experiment on K562, 2.9 µM; in experiment [2], 3.6 µM; with PC-3, 8.4 µM; in experiment [4], 3 µM. Moreover, the IC50 in the experiment with MCF7 was 7.4 µM; with HUVEC it was > 50 µM; in the experiment with KG-1, 1.6 µM. Also, the inhibition was found to be 99.9% in [3] and 100% in experiment [5].

In the case of `Cc1[nH]c2ccccc2c1CCNC(=O)CCNCc1cc(Cl)c2cccnc2c1O`, the IC50 in experiment [2] and in experiment [4] was > 10 µM each time. In [3], the inhibition was determined as 73.9%.

With `O=C(CCCCCNCc1ccc(O)c2ncccc12)Nc1ccccc1`, the IC50 turned out to be 6 µM in [2] and 8.8 µM in [4]. In addition, the inhibition turned out to be 55% in [3] and 56% in experiment [5].

In the case of `Cc1[nH]c2ccccc2c1CCNC(=O)CCCNCc1ccc(O)c2ncccc12`, the IC50 in experiment [2] and in experiment [4] was > 10 µM each time. In addition, the inhibition in [3] came to 12.3%; in experiment [5], 44.8%.

Consider `O=C(CCNCc1cc(Cl)c2cccnc2c1O)Nc1ccccc1`, for which the IC50 with A549 [1] is 9.7 µM; with HL-60, 1.3 µM; in the experiment with K562 it was 1.7 µM; in experiment [2] it was 3.5 µM; with PC-3 it was 1.9 µM; in [4] it was 3.3 µM. Also, the IC50 was 13 µM in the experiment on MCF7, > 50 µM in the experiment on HUVEC and 1.1 µM in the experiment on KG-1. Besides, the inhibition in experiment [3] worked out at 98.9%; in experiment [5], 100%.

Take `Cc1nc2ccccc2n1CCC(=O)Nc1ccc(O)c2ncccc12`: the IC50 in experiment [2] and in [4] was > 10 µM throughout.

Consider `Cc1[nH]c2ccccc2c1CCNC(=O)CCNCc1ccc(O)c2ncccc12`, for which the IC50 in experiment [2] and in [4] was > 10 µM each time. Moreover, the inhibition was 11.3% in [3] and 49.8% in experiment [5].

Regarding `Cc1[nH]c2ccccc2c1CCNC(=O)CCCCCNCc1cc(Cl)c2cccnc2c1O`, the IC50 in the experiment with A549 [1] was > 25 µM; with HL-60 it was 2.6 µM; with K562, 4.2 µM; in experiment [2] it was 1.7 µM; in the experiment on PC-3, > 25 µM; in experiment [4], 3.6 µM. The IC50 in the experiment on MCF7 was 12 µM; in the experiment with HUVEC, > 50 µM; in the experiment on KG-1 it was 4.7 µM. The inhibition in [3] was determined as 77.1%; in experiment [5], 100%.

Regarding `Cc1nc2ccccc2n1CCCC(=O)Nc1ccc(O)c2ncccc12`, the IC50 in experiment [2] and in [4] was > 10 µM each time. In experiment [5], the inhibition came out at 46.9%.

In the case of `O=C(CCCNCc1ccc(O)c2ncccc12)Nc1ccccc1`, the IC50 in experiment [2] turned out to be 5.1 µM; in experiment [4] it was 5.7 µM. The inhibition stood at 83.9% in [3] and 54.5% in experiment [5].

Take `O=C(CCCCCN1C(=O)c2ccccc2S1(=O)=O)Nc1ccc(O)c2ncccc12`: the IC50 in experiment [2] and in [4] was > 10 µM in each case. The inhibition in [3] stood at 24.3%.

For `O=C(CCCCN1C(=O)c2ccccc2S1(=O)=O)Nc1ccc(O)c2ncccc12`, the IC50 in [2] and in [4] was > 10 µM each time.

Turning to `CN(CCCC(=O)Nc1ccc(O)c2ncccc12)c1ccccc1`, the IC50 in [2] and in experiment [4] was > 10 µM in each case.

Consider `O=C(CCNCc1ccc(O)c2ncccc12)Nc1ccccc1`, for which the IC50 in [2] and in experiment [4] was > 10 µM each time. In experiment [3], the inhibition was 9.8%.

For `Cc1[nH]c2ccccc2c1CCNC(=O)CCCCNCc1ccc(O)c2ncccc12`, the results for the half-inhibitory concentration (IC50) in experiment [2] and in experiment [4] were 5.3 µM and 8.8 µM, respectively. Moreover, the inhibition is 67.8% in experiment [3] and 61% in experiment [5].

`O=C(CCCCCCNCc1ccc(O)c2ncccc12)Nc1ccccc1`: the half-maximal inhibitory concentration (IC50) in [2] and in [4] was > 10 µM throughout. Moreover, the inhibition in experiment [3] was 28.8%; in [5], 53.8%.

With `O=C(CCCCNCc1ccc(O)c2ncccc12)Nc1ccccc1`, the IC50 in experiment [2] and in [4] was > 10 µM each time. In experiment [3], the inhibition is 36.5%.

In the case of `O=C(CNCc1ccc(O)c2ncccc12)Nc1ccccc1`, the IC50 in experiment [2] and in experiment [4] was > 10 µM in each case. Besides, the inhibition in experiment [3] was found to be 42.9%.

As to `Cc1[nH]c2ccccc2c1CCNC(=O)CNCc1cc(Cl)c2cccnc2c1O`, the IC50 in [2] is > 10 µM; in experiment [4], 8.8 µM. Besides, the figures for the inhibition in [3] and in experiment [5] were 35.2% and 59.5%, respectively.

`CN(CCC(=O)Nc1ccc(O)c2ncccc12)c1ccccc1`: the IC50 in experiment [2] and in experiment [4] was > 10 µM in each case.

Turning to `O=C(CCCNCc1cc(Cl)c2cccnc2c1O)Nc1ccccc1`, the half-inhibitory concentration (IC50) with A549 [1] stood at 17 µM; in the experiment on HL-60, 1.9 µM; in the experiment on K562, 1.9 µM; in [2], 3.2 µM; with PC-3, 7.7 µM; in experiment [4] it was 3.8 µM. Moreover, the IC50 with MCF7 was 9 µM; in the experiment with HUVEC, > 50 µM; in the experiment with KG-1, 1.6 µM. For the same compound, the inhibition in experiment [3] and in [5] was 100% each time.
